Source: PubChem BioAssay (several laboratories)
MC4R barr agon: agonists of human melanocortin 4 receptor (MC4R) beta-arrestin | 360,000 tested, 0.98% active | activation, % at 8.9 µM | U2OS MC4R beta-arrestin complementation, luminescence; percent of melanotan II response, DMSO zero;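 active = activation above a per-plate cutoff, the mean activation of sample wells on that plate plus 3 SD, cut at about 8% in these data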
MIN6 prolif: induces beta-cell replication in MIN6 cells | proliferation, % at 10 µM | 330,000 tested, 0.29% active | MIN6 cells proliferation, ATPlite luminescence, 48 h; cells starved in 0.2% serum; 100% = growth in 10% serum;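 active = compounds whose signal lies at least 3.5 SD above the mean of all wells on their plate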;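 note: 0% = DMSO-treated cells in low-serum medium and 100% = 10% serum control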
MC4R antag cAMP: blocks human MC4R cAMP signaling | P32245 | MC4R-expressing cells, MTII-stimulated cAMP, LANCE TR-FRET | inhibition, % at 6.5 µM | 360,000 tested, 0.48% active;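 active = inhibition above its plate's cutoff, the mean of tested wells on that plate plus 3 SD, cut at about 29% in these data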;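 note: 0% = Melanotan II alone and 100% = Melanotan II plus saturating MCL0020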
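System – human MC4R-expressing U2OS cells · Also added – Melanotan II · Dosing – one concentration, 6.5 µM nominal · Timing – 30-min compound, 1-h challenge, 1-h detection, room temperature · Measured by – Eu-cAMP/anti-cAMP TR-FRET, emission 671 nm · Replicates – singlicate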
ANO1 activ: activators or potentiators of mouse TMEM16A chloride channel; B-score at 10 µM; AID 623877; Q8BHY3; HEK293 TMEM16A/YFP-H148Q/I152L, iodide quench fluorescence; stronger effect = lower value; 340,000 tested, 0.3% active;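 active = fluorescence-ratio B-score plate-corrected deviation score at least 3 library SD below zero, with starting fluorescence score within 5 deviations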;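 note: channel opened by trigger with iodide after compound preincubation; score built on the fluorescence ratio of max minus min over baseline; more negative score means more quench and so TMEM16A activation or potentiation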
ANO1 block: mouse TMEM16A channel inhibition, primary screen; 310,000 tested, 1.2% active; normalized B-score (activity score, 25-100; higher = stronger inhibition) at 10 µM; HEK293 TMEM16A/YFP iodide influx fluorescence, ionomycin; Q8BHY3;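 active = ratio plate-corrected score three or more library SD toward inhibition, starting fluorescence score within five deviations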;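 note: score derived from kinetic fluorescence span divided by baseline fluorescence per well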
HTR2A ag: activates the mouse 5-HT2A serotonin receptor; activation, % at 7.6 µM; 360,000 tested, 0.66% active; CHO-K1 mHTR2A beta-arrestin complementation, luminescence; percent of 30 µM serotonin response;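 active = activation above a run cutoff, the mean activation of all tested compounds plus 3 SD, cut at about 14% in these data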;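 note: 0% = plate median of compound wells and 100% = 30 µM serotonin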
TMEM16A reconf: reconfirmed blocker of mouse TMEM16A calcium-activated chloride channel; shares compounds with ANO1 block; HEK293 TMEM16A/YFP-H148Q, iodide quench fluorescence; ionomycin added to raise cell calcium; inhibition, % at 10 µM; 2,300 tested, 39% active; AID 652189;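 active = mean duplicate percent inhibition, scaled so buffer wells are 0 and the reference blocker 100, over three buffer SD above buffer mean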
TMEM16A Ca cntr: calcium mobilization counter-screen hit for TMEM16A inhibitor series; AID 652231; shares compounds with ANO1 block; 2,300 tested, 2% active; calcium response (% of ionomycin), % at 10 µM; TMEM16A/YFP HEK293, Fluo4 calcium mobilization;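 active = duplicate-averaged calcium signal over 20% of the ionomycin maximum, relative to buffer baseline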;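 note: each well's signal is peak minus trough fluorescence divided by its pre-addition baseline; 0% = buffer wells and 100% = ionomycin wells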
Parental YFP cnt: parental YFP-HEK293 iodide quench counter-screen activity. shares compounds with ANO1 block. ionomycin. YFP ratio F(max-min)/F0 at 10 µM. 2,300 tested, under 10 active. AID 652233;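 active = yellow fluorescent protein signal ratio exceeding the buffer control mean by over 5 SD of those controls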;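 note: ratio is mean of duplicate wells from kinetic YFP trace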
ClC-1 rat inh: rat ClC-1 inhibition, TMEM16A specificity screen; shares compounds with ANO1 block; CHO ClC-1-YFP, iodide influx fluorescence quench; iodide control reads 0, buffer control 100; ratio percent, % at 10 µM; 2,300 tested, under 10 active; AID 652236;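 active = duplicate-mean ratio percent above the mean of iodide-only control wells, which defines zero, plus 5 of their SD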;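 note: higher percent means stronger block of ClC-1 iodide influx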
Target sequence (P35524 whole entry, looked up): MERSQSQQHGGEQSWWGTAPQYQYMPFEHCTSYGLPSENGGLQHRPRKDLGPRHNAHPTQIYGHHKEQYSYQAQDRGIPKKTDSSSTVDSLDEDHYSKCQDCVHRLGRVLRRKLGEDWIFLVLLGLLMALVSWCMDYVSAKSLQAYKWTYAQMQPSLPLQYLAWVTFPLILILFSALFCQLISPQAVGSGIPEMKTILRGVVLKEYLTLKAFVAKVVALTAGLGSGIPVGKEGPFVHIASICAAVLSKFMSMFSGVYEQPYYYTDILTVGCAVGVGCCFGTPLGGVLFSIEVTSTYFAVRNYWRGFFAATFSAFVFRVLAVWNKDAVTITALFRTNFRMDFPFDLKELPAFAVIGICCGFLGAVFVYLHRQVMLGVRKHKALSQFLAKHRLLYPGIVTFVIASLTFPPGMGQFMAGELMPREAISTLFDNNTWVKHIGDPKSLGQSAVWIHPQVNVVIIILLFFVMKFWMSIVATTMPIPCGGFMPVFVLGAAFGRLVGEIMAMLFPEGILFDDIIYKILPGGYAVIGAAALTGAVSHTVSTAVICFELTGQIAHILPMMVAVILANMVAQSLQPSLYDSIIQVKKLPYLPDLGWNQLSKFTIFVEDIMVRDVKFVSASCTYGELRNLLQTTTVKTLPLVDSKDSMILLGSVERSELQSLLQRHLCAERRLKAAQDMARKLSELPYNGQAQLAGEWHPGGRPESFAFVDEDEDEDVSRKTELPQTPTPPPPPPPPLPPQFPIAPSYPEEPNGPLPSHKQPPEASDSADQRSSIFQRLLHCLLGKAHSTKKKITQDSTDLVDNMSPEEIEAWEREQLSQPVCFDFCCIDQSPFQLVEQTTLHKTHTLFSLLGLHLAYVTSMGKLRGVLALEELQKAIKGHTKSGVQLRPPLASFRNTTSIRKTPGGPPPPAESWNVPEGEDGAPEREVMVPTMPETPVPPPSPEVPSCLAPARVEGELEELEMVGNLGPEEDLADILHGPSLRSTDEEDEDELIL
* hit, by the source's call; i = inactive; . = no result given. An excerpt weighted towards active compounds, which were near 3.4% of everything screened.

SMILES	MC4R barr agon	MIN6 prolif	MC4R antag cAMP	ANO1 activ	ANO1 block	HTR2A ag	TMEM16A reconf	TMEM16A Ca cntr	Parental YFP cnt	ClC-1 rat inh
O=C(NNC(=S)NC(=O)c1cccc([N+](=O)[O-])c1)c1ccc(O)cc1	2.4	-3.4	6.3	i	i	1.6	.	.	.	.
Cc1cccc(C(=O)Nc2sc(-c3ccccc3)cc2C(=O)O)c1	-3.4	-4.2	16.5	i	25*	0.5	i	i	-0.85	-0.5
COC(=O)c1ccc(COc2cccc3c2CCN(Cc2cccc(C)c2)C3=O)o1	1.7	0.0	-7.7	i	25*	-2.2	19.0%*	i	-1.15	-4.0
CCOC(=O)C1CCN(C(=O)c2ccc(OCC(=O)Nc3cccc(C(F)(F)F)c3)c(OC)c2)CC1	2.2	-5.1	-1.1	i	25*	4.0	28.5%*	i	-1.1	-19.0
Cc1cc(N/N=C/c2ccccc2Cl)nc(NCc2ccccc2)n1	0.1	-6.2	7.3	i	i	-7.3	i	i	-1.11	-9.5
COc1ccc(-c2ccc(-c3noc(-c4ccco4)n3)c(OC)n2)cc1	8.2	-4.4	2.8	i	i	4.6	.	.	.	.
Cc1ccc(NC(NC(=O)c2cccs2)C(Cl)(Cl)Cl)cc1C (centres undefined)	5.2	0.1	4.5	i	100*	-3.1	28.5%*	i	-1.21	-9.5
O=C(O)c1nn(-c2cccc(C(F)(F)F)c2)ccc1=O	-0.8	-0.7	0.1	i	i	2.4	.	.	.	.
CCN(CC)S(=O)(=O)c1cc(NC(=O)CNc2cccc(S(=O)(=O)N3CCOCC3)c2)ccc1C	-0.8	-7.4	2.4	i	i	2.0	.	.	.	.
CC1C/C(=N/N=C2/NC(=O)CS2)CC(C)(C)C1 (centres undefined)	-1.0	-0.7	4.4	i	100*	-1.5	i	i	-1.16	-13.0
COc1ccc(CN2CCN(C(=O)Cn3c(=O)oc4cc(Cl)ccc43)CC2)c(OC)c1OC	-0.4	-0.2	8.9	i	i	-1.9	.	.	.	.
COC(=O)Cc1nnc(NC(=O)C(C)C)s1	-1.5	-0.2	1.5	i	25*	1.0	i	i	-0.822	-10.5
O=C(NC1CCOCC1)C1CCC(=O)N(CCc2ccc(Cl)cc2)C1 (centres undefined)	-2.8	0.9	5.7	i	i	-4.8	.	.	.	.
O=C(C[n+]1cc(-c2ccccc2)n2c1CCCCC2)c1ccc(Cl)cc1	-2.9	-6.1	2.6	i	i	-3.2	.	.	.	.
Cc1cc(N2C(=O)C(O)=C(C(=O)c3cc4ccccc4o3)C2c2ccc([N+](=O)[O-])cc2)no1 (centres undefined)	-0.7	-3.4	-0.8	i	i	7.5	.	.	.	.
COc1ccc(-c2cnc3c(NC=O)cc(-c4ccccc4OC)cn23)cc1OC	5.4	.	-59.6	.	.	2.3	.	.	.	.
CN(C)c1nc(N(C)C)c2cnn(C)c2n1	-1.7	.	1.9	i	.	1.1	.	.	.	.
Cc1nc(N)sc1-c1csc(Nc2ccc(Cl)cn2)n1	-3.8	-4.3	12.8	i	25*	-2.6	26.5%*	i	-0.952	-1.5
Cc1ccccc1-c1nnc(NC(=O)c2ccc(N3C(=O)CCC3=O)cc2)s1	3.6	0.9	11.2	i	i	-10.6	.	.	.	.
Cc1nc(SCC(=O)N2CCN(C(=O)c3ccco3)CC2)c2c(C)c(C)sc2n1	-0.7	-0.4	3.2	.	i	0.4	.	.	.	.
COc1cccc(-c2cc(C(F)(F)F)n3nc(C(=O)N4CCCCC4c4cccnc4)cc3n2)c1 (centres undefined)	2.9	-2.9	22.0	i	25*	3.6	i	i	-1.08	-12.0
Cc1nc(C)c(-c2csc(Nc3cccc(O)c3)n2)s1	-2.2	-3.6	17.1	i	100*	-3.9	38.0%*	i	-0.807	-8.0
Cc1cccc(NS(=O)(=O)c2ccc(-n3cccn3)cc2)c1C	5.0	1.8	15.8	i	i	-6.1	.	.	.	.
COc1ccc(NC(=O)/C(C#N)=C\c2ccc(N3CCOCC3)o2)cc1	-1.2	-4.5	-4.9	i	i	-0.1	.	.	.	.
CC1(C)C[C@@H]2C[C@@](C)(CN2C(=O)c2cc(COc3cccc(C(F)(F)F)c3)on2)C1	0.0	-7.0	2.7	i	25*	2.9	i	i	-1.15	-13.5
SMILES	MC4R barr agon	MIN6 prolif	MC4R antag cAMP	ANO1 activ	ANO1 block	HTR2A ag	TMEM16A reconf	TMEM16A Ca cntr	Parental YFP cnt	ClC-1 rat inh
CCOC(=O)c1sc(N2C(=O)C(O)=C(C(=O)c3ccco3)C2c2cccc(Cl)c2)nc1C (centres undefined)	-2.5	-3.3	12.8	i	25*	-1.0	i	i	-0.726	-7.5
CC(C)OCCCNC(=O)c1cc(-c2cccs2)nc2ccccc12	-0.3	-0.2	8.1	i	i	-7.5	.	.	.	.
CCOC(=O)c1cc(C)n(S(=O)(=O)c2ccc(C)cc2)c1C	2.0	-0.4	0.5	i	100*	1.5	18.0%*	i	-1.12	-4.5
O=C(Nc1ccc(F)cc1)C(c1cccc(F)c1)N1CCN(C(=O)c2ccco2)CC1 (centres undefined)	.	.	.	.	.	-0.6	.	.	.	.
COc1ccc(-c2csc3ncn(Cc4ccccc4)c(=O)c23)cc1	0.5	-1.6	-3.2	i	i	-6.4	.	.	.	.
CC1CC(C)CN(c2ncnc3c2cnn3Cc2ccc(Cl)cc2)C1 (centres undefined)	0.9	-5.6	4.4	i	25*	-4.0	i	i	-1.01	-2.0
Cc1nc(C(F)(F)F)c(C(=O)NC(=O)Nc2ccc(OC(F)(F)F)cc2)s1	2.1	-0.7	1.7	i	100*	-0.2	i	i	-1.06	3.5
O=C(Nc1nc(-c2ccc(F)cc2)cs1)C1CCN(C(=O)c2ccc(F)cc2)CC1	0.8	-7.1	7.6	i	25*	-3.1	18.5%*	i	-1.08	-16.5
CN1/C(=C\C(=O)Nc2ccc(Cl)cc2)C(C)(C)c2ccccc21	-1.1	-5.7	9.8	i	25*	-5.0	i	i	-1.29	-10.0
CC(C)(C)c1ccc(OCC(=O)Nc2ccc(C(=O)Nc3ccccc3C(=O)O)cc2)cc1	-3.1	-7.3	4.4	i	25*	-3.5	56.0%*	41.5%*	-1.23	-11.0
CCOc1ccc2ccccc2c1C1NC(=S)N(C)C(C)=C1C(=O)OC (centres undefined)	3.3	3.6	9.8	i	i	-5.0	.	.	.	.
COc1ccc2[nH]c3c(Cl)ncnc3c2c1	-0.4	1.0	-15.6	i	i	3.8	.	.	.	.
